Test system: Fibroblast
Assay: Multiplex assay against human fibroblast
Type: toxicity, cell-based
Procedure, shortened: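 Tubulin, mitochondrial-mass and membrane-permeability phenotypes are per cents of healthy-nucleus cells. Cells were gated by CellPathfinder machine learning into Hoechst high-intensity objects or normal cells, normal cells into healthy, pyknosed or fragmented nuclei, and pyknosed cells into mitotic or apoptotic. Before that, live cells stained at seeding with Hoechst33342, BioTracker Green Microtubule Cytoskeleton Dye, MitoTracker Red and Annexin V Alexa Fluor 680 were imaged on a CQ1 microscope at 37°C and 5% CO2 after compound addition.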

[1] = 12 h, 1 µM, compound concentration 1 uM, replicate 1
[2] = 12 h, 1 µM, compound concentration 1 uM, replicate 2
[3] = 12 h, 10 µM, compound concentration 10 uM, replicate 1
[4] = 12 h, 10 µM, compound concentration 10 uM, replicate 2
[5] = 24 h, 1 µM, compound concentration 1 uM, replicate 1
[6] = 24 h, 1 µM, compound concentration 1 uM, replicate 2
[7] = 24 h, 10 µM, compound concentration 10 uM, replicate 1
[8] = 24 h, 10 µM, compound concentration 10 uM, replicate 2
[9] = 48 h, 1 µM, compound concentration 1 uM, replicate 1
[10] = 48 h, 1 µM, compound concentration 1 uM, replicate 2
[11] = 48 h, 10 µM, compound concentration 10 uM, replicate 1
[12] = 48 h, 10 µM, compound concentration 10 uM, replicate 2

`CC(C)NCC(O)COc1ccc(CCOCC2CC2)cc1.Cl` (stereo not drawn) [BETAXOLOL HYDROCHLORIDE] was tested, and the “Population Apoptotic (%)” value [1] was 41%, the “Population Fragmented Nuclei (%)” value [1] was 22% and the “Population Healthy Nuclei (%)” value [1] was 47%. For the same compound, the “Population Hoechst High Intensity Objects (%)” value [1] was 4%, the “Population Membrane Permeable-Phenotype (%)” value [1] was 23% and the “Population Mitochondria Different-Phenotype (%)” value [1] was 2%. The “Population Mitotic Cells (%)” value [1] was 58%, the “Population Normal (%)” value [1] was 95% and the “Population Pyknosed Nuclei (%)” value [1] was 30%. For the same compound, the “Population Tubulin-Different-Phenotype (%)” value [1] was 39%, the “Total Cell Count” value [1] was 84 and the “Population Apoptotic (%)” value [2] was 100%. The “Population Fragmented Nuclei (%)” value [2] was 2%, the “Population Healthy Nuclei (%)” value [2] was 95% and the “Population Hoechst High Intensity Objects (%)” value [2] was 16%. The “Population Membrane Permeable-Phenotype (%)” value [2] was 6%, the “Population Mitotic Cells (%)” value [2] was 0% and the “Population Normal (%)” value [2] was 83%. For the same compound, the “Population Pyknosed Nuclei (%)” value [2] was 2%, the “Population Tubulin-Different-Phenotype (%)” value [2] was 9% and the “Total Cell Count” value [2] was 55. For the same compound, the “Population Apoptotic (%)” value [3] was 67%, the “Population Fragmented Nuclei (%)” value [3] was 17% and the “Population Healthy Nuclei (%)” value [3] was 55%. The “Population Hoechst High Intensity Objects (%)” value [3] was 16%, the “Population Membrane Permeable-Phenotype (%)” value [3] was 10% and the “Population Mitochondria Different-Phenotype (%)” value [3] was 17%. The “Population Mitotic Cells (%)” value [3] was 32%, the “Population Normal (%)” value [3] was 83% and the “Population Pyknosed Nuclei (%)” value [3] was 26%. The “Population Tubulin-Different-Phenotype (%)” value [3] was 58%, the “Total Cell Count” value [3] was 125 and the “Population Apoptotic (%)” value [4] was 23%. For the same compound, the “Population Fragmented Nuclei (%)” value [4] was 9%, the “Population Healthy Nuclei (%)” value [4] was 77% and the “Population Hoechst High Intensity Objects (%)” value [4] was 7%. For the same compound, the “Population Membrane Permeable-Phenotype (%)” value [4] was 5%, the “Population Mitochondria Different-Phenotype (%)” value [4] was 72% and the “Population Mitotic Cells (%)” value [4] was 76%. The “Population Normal (%)” value [4] was 92%, the “Population Pyknosed Nuclei (%)” value [4] was 13% and the “Population Tubulin-Different-Phenotype (%)” value [4] was 49%. The “Total Cell Count” value [4] was 107, the “Population Apoptotic (%)” value [5] was 30% and the “Population Fragmented Nuclei (%)” value [5] was 20%. The “Population Healthy Nuclei (%)” value [5] was 55%, the “Population Hoechst High Intensity Objects (%)” value [5] was 9% and the “Population Membrane Permeable-Phenotype (%)” value [5] was 30%. The “Population Mitochondria Different-Phenotype (%)” value [5] was 4%, the “Population Mitotic Cells (%)” value [5] was 70% and the “Population Normal (%)” value [5] was 90%. The “Population Pyknosed Nuclei (%)” value [5] was 24%, the “Population Tubulin-Different-Phenotype (%)” value [5] was 34% and the “Total Cell Count” value [5] was 92. For the same compound, the “Population Apoptotic (%)” value [6] was 33%, the “Population Fragmented Nuclei (%)” value [6] was 3% and the “Population Healthy Nuclei (%)” value [6] was 85%. The “Population Hoechst High Intensity Objects (%)” value [6] was 5%, the “Population Membrane Permeable-Phenotype (%)” value [6] was 4% and the “Population Mitochondria Different-Phenotype (%)” value [6] was 6%. The “Population Mitotic Cells (%)” value [6] was 66%, the “Population Normal (%)” value [6] was 94% and the “Population Pyknosed Nuclei (%)” value [6] was 10%. For the same compound, the “Population Tubulin-Different-Phenotype (%)” value [6] was 2%, the “Total Cell Count” value [6] was 59 and the “Population Apoptotic (%)” value [7] was 74%. For the same compound, the “Population Fragmented Nuclei (%)” value [7] was 25%, the “Population Healthy Nuclei (%)” value [7] was 50% and the “Population Hoechst High Intensity Objects (%)” value [7] was 15%. The “Population Membrane Permeable-Phenotype (%)” value [7] was 19%, the “Population Mitochondria Different-Phenotype (%)” value [7] was 21% and the “Population Mitotic Cells (%)” value [7] was 25%. For the same compound, the “Population Normal (%)” value [7] was 84%, the “Population Pyknosed Nuclei (%)” value [7] was 23% and the “Population Tubulin-Different-Phenotype (%)” value [7] was 64%. For the same compound, the “Total Cell Count” value [7] was 133, the “Population Apoptotic (%)” value [8] was 40% and the “Population Fragmented Nuclei (%)” value [8] was 7%. The “Population Healthy Nuclei (%)” value [8] was 78%, the “Population Hoechst High Intensity Objects (%)” value [8] was 5% and the “Population Membrane Permeable-Phenotype (%)” value [8] was 5%. The “Population Mitochondria Different-Phenotype (%)” value [8] was 78%, the “Population Mitotic Cells (%)” value [8] was 60% and the “Population Normal (%)” value [8] was 94%. The “Population Pyknosed Nuclei (%)” value [8] was 15%, the “Population Tubulin-Different-Phenotype (%)” value [8] was 46% and the “Total Cell Count” value [8] was 106. For the same compound, the “Population Apoptotic (%)” value [9] was 76%, the “Population Fragmented Nuclei (%)” value [9] was 33% and the “Population Healthy Nuclei (%)” value [9] was 50%. The “Population Hoechst High Intensity Objects (%)” value [9] was 12%, the “Population Membrane Permeable-Phenotype (%)” value [9] was 30% and the “Population Mitochondria Different-Phenotype (%)” value [9] was 4%. The “Population Mitotic Cells (%)” value [9] was 23%, the “Population Normal (%)” value [9] was 87% and the “Population Pyknosed Nuclei (%)” value [9] was 15%. For the same compound, the “Population Tubulin-Different-Phenotype (%)” value [9] was 45%, the “Total Cell Count” value [9] was 95 and the “Population Apoptotic (%)” value [10] was 83%. For the same compound, the “Population Fragmented Nuclei (%)” value [10] was 27%, the “Population Healthy Nuclei (%)” value [10] was 67% and the “Population Membrane Permeable-Phenotype (%)” value [10] was 13%. The “Population Mitochondria Different-Phenotype (%)” value [10] was 1%, the “Population Mitotic Cells (%)” value [10] was 16% and the “Population Pyknosed Nuclei (%)” value [10] was 4%. The “Population Tubulin-Different-Phenotype (%)” value [10] was 35%, the “Total Cell Count” value [10] was 157 and the “Population Apoptotic (%)” value [11] was 76%. For the same compound, the “Population Fragmented Nuclei (%)” value [11] was 41%, the “Population Healthy Nuclei (%)” value [11] was 50% and the “Population Hoechst High Intensity Objects (%)” value [11] was 24%. For the same compound, the “Population Membrane Permeable-Phenotype (%)” value [11] was 22%, the “Population Mitochondria Different-Phenotype (%)” value [11] was 4% and the “Population Mitotic Cells (%)” value [11] was 23%. For the same compound, the “Population Normal (%)” value [11] was 75%, the “Population Pyknosed Nuclei (%)” value [11] was 8% and the “Population Tubulin-Different-Phenotype (%)” value [11] was 55%. The “Total Cell Count” value [11] was 196, the “Population Apoptotic (%)” value [12] was 100% and the “Population Fragmented Nuclei (%)” value [12] was 48%. The “Population Hoechst High Intensity Objects (%)” value [12] was 20%, the “Population Membrane Permeable-Phenotype (%)” value [12] was 15% and the “Population Mitochondria Different-Phenotype (%)” value [12] was 2%. The “Population Mitotic Cells (%)” value [12] was 0%, the “Population Normal (%)” value [12] was 79% and the “Population Pyknosed Nuclei (%)” value [12] was 0%. For the same compound, the “Population Tubulin-Different-Phenotype (%)” value [12] was 66% and the “Total Cell Count” value [12] was 278.

Source: ChEMBL document CHEMBL4689842, “EUbOPEN Chemogenomics Library wave 1” (2021)
